Sampled rows, rich in hits. Any-hit rate of the full collection: about 2.5%.
SENP8 block-1 – SENP8 protease inhibitors, primary screen, biochemical, luminescence; Sentrin-specific protease 8 (Homo sapiens), Q96LD8; purified SENP8, Z-RLRGG-aminoluciferin cleavage; inhibition, % at 10 µM; 330,000 compounds, 1.2% hits; in the data active = inhibition above about 50%
Target sequence (Q96LD8 whole entry, looked up): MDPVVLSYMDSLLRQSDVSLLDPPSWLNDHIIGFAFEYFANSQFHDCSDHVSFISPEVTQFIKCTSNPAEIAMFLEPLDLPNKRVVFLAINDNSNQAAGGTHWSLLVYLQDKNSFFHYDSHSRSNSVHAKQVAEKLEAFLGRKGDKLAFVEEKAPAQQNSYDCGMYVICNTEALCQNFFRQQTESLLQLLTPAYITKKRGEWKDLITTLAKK
SENP8 block-2 – human SENP8 protease inhibitors, primary screen, biochemical, fluorescence, Nedd8 protein substrate, uHTS. 360,000 compounds, 0.64% hits. recombinant SENP8. inhibition, % at 20 µM. AID 602440, 2012; in the data active = inhibition mostly above about 40%, no sharp cut-off; inactive = mostly below about 27%
SENP1 FRET inh – human SENP1 catalytic domain inhibitors, primary screen, biochemical, FRET, uHTS. 360,000 compounds, 0.21% hits. recombinant SENP1 catalytic domain, CyPet-SUMO1-YPet FRET cleavage. inhibition, % at 10 µM;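 active = inhibition at least 30% at 10 µM, raw YFP signal under a set limit, fluorescence ratio 0.5 to 1.5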;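 note: 0% = enzyme with DMSO and 100% = no enzyme wells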
Target sequence (Q9P0U3 419-644 limits assumed): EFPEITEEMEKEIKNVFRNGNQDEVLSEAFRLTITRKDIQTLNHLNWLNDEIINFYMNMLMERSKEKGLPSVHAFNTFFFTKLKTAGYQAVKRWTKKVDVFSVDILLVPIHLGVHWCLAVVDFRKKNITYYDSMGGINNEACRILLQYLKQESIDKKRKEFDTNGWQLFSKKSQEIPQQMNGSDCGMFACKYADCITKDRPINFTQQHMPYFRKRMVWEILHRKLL
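Test system: human SENP1 catalytic domain; medium: Tris pH 8 buffer plus EDTA, NaCl, BME, BSA, NP40, catalase; incubation: 50 min reaction at room temperature; technique: FRET, CFP and YFP emission; controls: no-enzyme low control and enzyme-plus-DMSO high control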
SENP6 inh – SENP6 protease inhibitors, primary screen, biochemical, luminescence, uHTS | Sentrin-specific protease 6 (Homo sapiens), Q9GZR1 | Recombinant SENP6 catalytic domain, aminoluciferin luminescence | inhibition, % at 10 µM | 330,000 compounds, 1.8% hits | AID 2599, 2010;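 active = inhibition above about 50% at the single tested dose, limit read from the data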;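 note: plate controls were DMSO wells with enzyme for no effect and DMSO wells lacking enzyme for full effect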
SENP7 inh – SENP7 protease inhibitors, primary screen, biochemical, luminescence, uHTS; inhibition, % at 5 µM; recombinant SENP7, Z-RLRGG-aminoluciferin luminescence, 40 min; 330,000 compounds, 1.5% hits; AID 434973, 2010; Sentrin-specific protease 7 (Homo sapiens), Q9BQF6;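 active = inhibition above about 50% at the single test dose, limit read from the data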;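 note: plate controls were DMSO with enzyme for no effect and no enzyme buffer wells for full effect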
SENP8 conf – SENP8 protease inhibitors, retest, confirmation, biochemical, luminescence, single concentration | 6,200 compounds, 40% hits | shares compounds with SENP7 inh | AID 488912, 2010 | Recombinant SENP8, Z-RLRGG-aminoluciferin luminescence, 60 min | inhibition, % at 12.5 µM;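 active = mean inhibition across replicates above about 50%, limit read from the data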
SENP6 conf – SENP6 protease inhibitors, confirmation, biochemical, luminescence, single concentration; shares compounds with SENP7 inh; recombinant SENP6, Z-RLRGG-aminoluciferin luminescence; inhibition, % at 12.5 µM; 6,200 compounds, 58% hits
SENP7 conf – SENP7 protease inhibitors, retest, confirmation, biochemical, luminescence, single concentration; shares compounds with SENP7 inh; recombinant SENP7, Z-RLRGG-aminoluciferin luminescence, 40 min; inhibition, % at 12.5 µM; 6,200 compounds, 69% hits; AID 488917, 2010
Casp3 SENP sel – caspase-3 protease inhibitors, confirmation, selectivity assay for SENP inhibitor project, biochemical, single concentration. purified caspase-3, Z-DEVD-aminoluciferin luminescence, 60 min. 6,200 compounds, 60% hits. shares compounds with SENP7 inh. inhibition, % at 12.5 µM;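 active = mean inhibition above about 50%, limit read from the data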;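 note: plate controls were enzyme with DMSO for no effect and wells without caspase-3 for full effect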
Luc interf – interferes with luciferase luminescence in SENP counter-screen; 6,200 compounds, 39% hits; inhibition, % at 12.5 µM; Pre-incubated SENP8/Z-RLRGG-aminoluciferin, luciferase luminescence interference; shares compounds with SENP7 inh;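 active = mean inhibition above about 50% when retested at one dose, limit read from the data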;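 note: plate controls were DMSO wells with completed reaction for no effect and substrate without enzyme for full effect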
Starred values were filed as active, the others as inactive; x = no result shown.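 Rule for the calls, unless noted: active = mean inhibition above about 50% in the one-dose retest (limit read from the data); inactive = the rest.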

SMILES	SENP8 block-1	SENP8 block-2	SENP1 FRET inh	SENP6 inh	SENP7 inh	SENP8 conf	SENP6 conf	SENP7 conf	Casp3 SENP sel	Luc interf
Clc1ccccc1Nc1nc2ccccc2o1	95*	4	2	95*	100*	-4	100*	103*	98*	97*
COc1ccc([N+](=O)[O-])cc1NC(=O)C1CCCCC1C(=O)O (stereo unspecified)	-8	11	2	-10	-4	x	x	x	x	x
Cc1ccsc1C(=O)Nc1nccs1	51*	2	-4	64*	63*	58*	57*	86*	86*	52*
COc1ccc(-c2csc(NC(=O)c3ccccc3OC)c2C(=O)O)cc1OC	-9	-154	0	9	1	x	x	x	x	x
Fc1ccc2nc3[nH]c4ccccc4c3nc2c1	47	-211	-58	74*	74*	8	53*	53*	61*	25
COC(=O)C1CCN(C(=O)C2CCN(C(=O)[C@@H](NS(=O)(=O)c3ccc(C)cc3)C(C)C)CC2)CC1	5	6	-1	-6	-1	x	x	x	x	x
O=c1c2ccccc2sn1-c1ccc(Cl)cc1	x	9	0	x	x	x	x	x	x	x
O=C(/C=C/c1ccco1)Nc1ccc2c(c1)OCCO2	38	24	0	-14	41	x	x	x	x	x
CC(C)(C)C(=O)Nc1ccc(-c2nc3ccccc3c(=O)o2)cc1	-1	-15	0	62*	68*	4	6	12	13	6
Cc1ccc(C(=O)O/N=C(\N)c2ccccn2)cc1	98*	9	4	99*	101*	99*	99*	102*	98*	88*
Cc1ccc(CSc2nnc(SCC(=O)N/N=C/c3c[nH]c4ccccc34)s2)cc1	x	12	1	x	x	x	x	x	x	x
CCCS(=O)(=O)NC(=O)C1(C)CCCN(C(=O)Cc2ccc3ccccc3c2)C1 (stereo unspecified)	x	21	-1	x	x	x	x	x	x	x
Cc1ccc(NC(=O)Nc2cccc(F)c2)nc1	12	7	0	52*	53*	5	26	36	38	12
CC1CCN(C2=C(NS(=O)(=O)c3ccc(Br)cc3)C(=O)c3ccccc3C2=O)CC1	29	26	-1	55*	27	9	14	-2	15	0
CCc1[nH]nc(C(=O)N2CCCC(N3CCN(c4ccccc4C)CC3)C2)c1C (stereo unspecified)	-2	7	2	-13	10	x	x	x	x	x
CCC(C)NS(=O)(=O)c1ccc(NC(=O)c2cccs2)cc1 (stereo unspecified)	-1	-5	3	8	23	x	x	x	x	x
Oc1ccccc1/C=N/Nc1nccnc1Cl	83*	-12	1	80*	93*	91*	91*	100*	94*	93*
CC1(C(=O)Nc2ccc3c(c2)OCCO3)CCN1Cc1ccc(-c2ccccn2)cc1 (stereo unspecified)	x	18	2	x	x	x	x	x	x	x
O=C(CSc1nnc(NC(=O)c2c(F)cccc2F)s1)Nc1ccc(F)cc1	-8	-2	2	-26	-12	x	x	x	x	x

Bioassay records: PubChem BioAssay, Sanford-Burnham Center for Chemical Genomics
